The subject of assay [1] is KB-C2. Put plainly: Inhibition of P-gp-mediated multidrug-resistance in human KB-C2 cells assessed as increase in colchicine-induced cytotoxicity at 1 ug/ml after 48 hrs by MTT assay. In kind it is cell-based. (Tetrazolium assays rely on reduction of a dye to a coloured formazan, in cell work by metabolically active cells.)
The subject of assay [2] is KB-C2. Nature of the assay: Inhibition of P-gp-mediated multidrug-resistance in human KB-C2 cells assessed as increase in colchicine-induced cytotoxicity at 5 ug/ml after 48 hrs by MTT assay. The format is cell-based.
Assay [3] concerns KB. Put plainly: Cytotoxicity against human KB cells after 48 hrs by MTT assay. In kind it is functional, cell-based.
The nature of assay [4]: Cytotoxicity against human multidrug-resistant KB-C2 cells after 48 hrs by MTT assay. In kind it is functional, cell-based. To be noted: KB-C2, 48 h. In a few lines:
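Seeded 5 × 10³ cells/well, preincubated 24 h, then compounds at 2, 10, 50, 100 µg/mL in medium (0.5% DMSO final) for 48 h. MTT 0.5 mg/mL for 4 h, formazan dissolved in DMSO, OD 540 nm; IC50 relative to vehicle controls.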

As a reminder, the IC50 is the concentration that inhibits the measured activity by half. Read a high IC50 as lower potency. Consider `COC(=O)CC(=O)O[C@@H]1CC[C@]2(C)[C@H]3CC[C@@H]4[C@@H]([C@]5(C)CC[C@H](C(C)(C)O)O5)CC[C@@]4(C)[C@]3(C)CC[C@H]2C1(C)C`, for which the figures for the fold change (FC) in assay [1] and in assay [2] were 1.1 and 14.8, respectively. The figures for the IC50 in assay [3] and in assay [4] were 45.4 µM and 56.6 µM, respectively.
As for `CCNC(=O)CC(=O)O[C@@H]1CC[C@]2(C)[C@H]3C[C@@H](OC(C)=O)[C@@H]4[C@@H]([C@]5(C)CC[C@H](C(C)(C)O)O5)CC[C@@]4(C)[C@]3(C)CC[C@H]2C1(C)C`, the fold change (FC) in assay [1] is 2.6; in assay [2], 53.9. Also, the values for the IC50 in assay [3] and in assay [4] were 39.7 µM and 43.9 µM, respectively.
For `CC(=O)O[C@@H]1C[C@@H]2[C@@]3(C)CC[C@@H](OC(=O)CC(=O)N(C)C)C(C)(C)[C@@H]3CC[C@@]2(C)[C@]2(C)CC[C@H]([C@]3(C)CC[C@H](C(C)(C)O)O3)[C@@H]12`, in that order: 2.4, 87.5, 25.2 µM and 28 µM.
With `CC(=O)O[C@@H]1C[C@@H]2[C@@]3(C)CC[C@@H](OC(=O)CC(=O)NC(C)(C)C)C(C)(C)[C@@H]3CC[C@@]2(C)[C@]2(C)CC[C@H]([C@]3(C)CC[C@H](C(C)(C)O)O3)[C@@H]12`, the fold change (FC) came out at 1.1 in assay [1] and 9.8 in assay [2]. The figures for the IC50 in assay [3] and in assay [4] were 40.5 µM and 47.9 µM, respectively.
`CNC(=O)CC(=O)O[C@@H]1CC[C@]2(C)[C@H]3C[C@@H](OC(C)=O)[C@@H]4[C@@H]([C@]5(C)CC[C@H](C(C)(C)O)O5)CC[C@@]4(C)[C@]3(C)CC[C@H]2C1(C)C`: the fold change (FC) is 4.7 in assay [1] and 74.4 in assay [2]. The IC50 in assay [3] turned out to be 40.9 µM; in assay [4] it was 43.1 µM.
Taken in the same sequence, the figures for `CC(=O)O[C@@H]1C[C@@H]2[C@@]3(C)CC[C@@H](OC(=O)CC(N)=O)C(C)(C)[C@@H]3CC[C@@]2(C)[C@]2(C)CC[C@H]([C@]3(C)CC[C@H](C(C)(C)O)O3)[C@@H]12` were 2.1, 49.3, 39.3 µM and 43.7 µM.
With `CC(=O)O[C@@H]1C[C@@H]2[C@@]3(C)CC[C@@H](OC(=O)CC(=O)N4CCOCC4)C(C)(C)[C@@H]3CC[C@@]2(C)[C@]2(C)CC[C@H]([C@]3(C)CC[C@H](C(C)(C)O)O3)[C@@H]12`, the fold change (FC) in assay [1] worked out at 17.4; in assay [2] it was 185. The figures for the IC50 in assay [3] and in assay [4] were 30.8 µM and 27.5 µM, respectively.
Turning to `COC(=O)CC(=O)O[C@@H]1CC[C@]2(C)[C@H]3C[C@@H](OC(C)=O)[C@@H]4[C@@H]([C@]5(C)CC[C@H](C(C)(C)O)O5)CC[C@@]4(C)[C@]3(C)CC[C@H]2C1(C)C` [METHYL PAPYRIFERATE], the fold change (FC) was determined as 1.5 in assay [1] and 51.6 in assay [2]. For the same molecule, the IC50 in assay [3] stood at 26.7 µM; in assay [4] it was 32.1 µM.
As to `CCCNC(=O)CC(=O)O[C@@H]1CC[C@]2(C)[C@H]3C[C@@H](OC(C)=O)[C@@H]4[C@@H]([C@]5(C)CC[C@H](C(C)(C)OC(=O)C(=O)NCCC)O5)CC[C@@]4(C)[C@]3(C)CC[C@H]2C1(C)C`, the fold change (FC) in assay [1] was found to be 1.2; in assay [2], 68.8. For the same molecule, the IC50 in assay [3] amounted to 24.8 µM; in assay [4], 26.6 µM.
`COc1cccc2c1C(=O)c1c(O)c3c(c(O)c1C2=O)C[C@@](O)(C(C)=O)C[C@@H]3O[C@H]1C[C@H](N)[C@H](O)[C@H](C)O1` [DAUNORUBICIN]: the values for the 50% inhibitory concentration (IC50) in assay [3] and in assay [4] were 0.64 µM and 16.2 µM, respectively.
For the molecule `CCOC(=O)CC(=O)O[C@@H]1CC[C@]2(C)[C@H]3CC[C@@H]4[C@@H]([C@]5(C)CC[C@H](C(C)(C)O)O5)CC[C@@]4(C)[C@]3(C)CC[C@H]2C1(C)C`, the IC50 in assay [3] and in assay [4] was more than 100 µM throughout.

Values taken from ChEMBL document CHEMBL1156240, “Papyriferic acid derivatives as reversal agents of multidrug resistance in cancer cells” (Bioorg Med Chem, 2010).
